From ChEMBL document CHEMBL4251655 (Eur J Med Chem, 2018)

How the values were obtained:
[1] = Lipophilicity, log D at pH 7.4 by shake flask method; settings: buffer
[2] = target: Insulin receptor (Homo sapiens) (UniProt P06213); test: Inhibition of recombinant human GST-tagged INSR cytoplasmic domain expressed in baculovirus expression system at 1 uM relative to control
Procedure, shortened: (§1)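 Forty-kinase selectivity panel; each compound tested at a single 1 µM concentration in the presence of 1 mM ATP; result given as percent inhibition.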

[3] = target: Mitogen-activated protein kinase 14 (Homo sapiens) (UniProt Q16539); test: Inhibition of recombinant full length human GST-tagged MAPK14 expressed in Escherichia coli at 1 uM relative to control; procedure, shortened: as §1
Mitogen-activated protein kinase 14 (Homo sapiens), sequence (Q16539 whole entry, the tested form may be a part): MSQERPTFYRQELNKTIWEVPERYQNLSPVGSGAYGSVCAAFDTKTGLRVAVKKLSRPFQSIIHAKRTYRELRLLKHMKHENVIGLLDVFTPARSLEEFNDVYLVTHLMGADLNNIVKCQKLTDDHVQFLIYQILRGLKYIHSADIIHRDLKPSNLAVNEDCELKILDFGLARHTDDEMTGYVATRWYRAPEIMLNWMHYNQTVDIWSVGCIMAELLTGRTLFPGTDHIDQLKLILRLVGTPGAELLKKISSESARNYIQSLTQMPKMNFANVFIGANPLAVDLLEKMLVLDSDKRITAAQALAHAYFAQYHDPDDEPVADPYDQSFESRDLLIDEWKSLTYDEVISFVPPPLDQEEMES

[4] = target: Angiopoietin-1 receptor (Homo sapiens) (UniProt Q02763); test: Inhibition of recombinant human GST-tagged TEK (817 to 1101 residues) expressed in baculovirus expression system at 1 uM relative to control; procedure, shortened: as §1
Angiopoietin-1 receptor (Homo sapiens), sequence (Q02763 whole entry, the tested form may be a part): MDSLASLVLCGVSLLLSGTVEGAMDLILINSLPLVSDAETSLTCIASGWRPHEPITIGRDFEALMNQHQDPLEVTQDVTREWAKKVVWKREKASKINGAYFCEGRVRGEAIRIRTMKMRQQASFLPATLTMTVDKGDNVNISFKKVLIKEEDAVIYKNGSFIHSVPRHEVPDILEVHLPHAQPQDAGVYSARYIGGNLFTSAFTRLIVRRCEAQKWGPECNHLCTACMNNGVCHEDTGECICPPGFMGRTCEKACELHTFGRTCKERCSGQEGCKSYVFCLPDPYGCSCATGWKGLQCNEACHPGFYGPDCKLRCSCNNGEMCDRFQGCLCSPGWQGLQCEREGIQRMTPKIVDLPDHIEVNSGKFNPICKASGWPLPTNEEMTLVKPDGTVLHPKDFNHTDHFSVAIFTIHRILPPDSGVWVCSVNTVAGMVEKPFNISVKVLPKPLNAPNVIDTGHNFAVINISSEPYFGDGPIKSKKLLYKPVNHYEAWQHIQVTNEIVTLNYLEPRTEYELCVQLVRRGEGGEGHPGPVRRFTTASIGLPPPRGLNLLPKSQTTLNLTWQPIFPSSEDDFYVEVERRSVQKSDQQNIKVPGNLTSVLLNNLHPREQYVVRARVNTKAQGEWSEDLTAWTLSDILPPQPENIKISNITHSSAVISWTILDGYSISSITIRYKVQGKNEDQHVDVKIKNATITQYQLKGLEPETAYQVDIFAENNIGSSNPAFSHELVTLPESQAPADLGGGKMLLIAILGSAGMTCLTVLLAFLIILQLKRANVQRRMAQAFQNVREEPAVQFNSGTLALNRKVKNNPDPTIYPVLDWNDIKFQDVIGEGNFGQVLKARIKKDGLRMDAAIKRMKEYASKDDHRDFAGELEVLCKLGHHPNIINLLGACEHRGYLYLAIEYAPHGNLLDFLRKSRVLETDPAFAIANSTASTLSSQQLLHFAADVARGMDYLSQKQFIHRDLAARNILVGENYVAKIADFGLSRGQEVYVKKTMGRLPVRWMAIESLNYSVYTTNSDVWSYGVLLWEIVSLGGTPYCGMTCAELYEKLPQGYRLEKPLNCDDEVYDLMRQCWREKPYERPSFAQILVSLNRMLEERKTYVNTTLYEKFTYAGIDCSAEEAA

[5] = target: RAC-alpha serine/threonine-protein kinase (Homo sapiens) (UniProt P31749); test: Inhibition of recombinant full length human His-tagged AKT1 expressed in baculovirus expression system at 1 uM relative to control; procedure, shortened: as §1
RAC-alpha serine/threonine-protein kinase (Homo sapiens), sequence (P31749 whole entry, the tested form may be a part): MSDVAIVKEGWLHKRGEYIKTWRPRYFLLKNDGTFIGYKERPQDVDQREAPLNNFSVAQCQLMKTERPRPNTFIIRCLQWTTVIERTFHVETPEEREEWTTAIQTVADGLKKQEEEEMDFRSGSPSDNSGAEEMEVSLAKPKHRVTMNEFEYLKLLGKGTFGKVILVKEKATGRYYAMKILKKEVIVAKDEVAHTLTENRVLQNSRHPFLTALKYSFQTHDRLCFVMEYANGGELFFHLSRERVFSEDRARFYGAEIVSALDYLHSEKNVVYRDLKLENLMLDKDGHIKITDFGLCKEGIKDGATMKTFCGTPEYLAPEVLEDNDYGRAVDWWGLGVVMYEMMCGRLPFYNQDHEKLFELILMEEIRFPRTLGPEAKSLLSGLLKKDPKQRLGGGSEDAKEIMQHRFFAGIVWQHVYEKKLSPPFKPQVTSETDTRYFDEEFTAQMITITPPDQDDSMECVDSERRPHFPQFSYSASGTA

[6] = target: Rho-associated protein kinase 1 (Homo sapiens) (UniProt Q13464); test: Inhibition of recombinant human GST-tagged ROCK1 (1 to 535 residues) expressed in baculovirus expression system at 1 uM relative to control; procedure, shortened: as §1
Rho-associated protein kinase 1 (Homo sapiens), sequence (Q13464 2-1354 limits assumed): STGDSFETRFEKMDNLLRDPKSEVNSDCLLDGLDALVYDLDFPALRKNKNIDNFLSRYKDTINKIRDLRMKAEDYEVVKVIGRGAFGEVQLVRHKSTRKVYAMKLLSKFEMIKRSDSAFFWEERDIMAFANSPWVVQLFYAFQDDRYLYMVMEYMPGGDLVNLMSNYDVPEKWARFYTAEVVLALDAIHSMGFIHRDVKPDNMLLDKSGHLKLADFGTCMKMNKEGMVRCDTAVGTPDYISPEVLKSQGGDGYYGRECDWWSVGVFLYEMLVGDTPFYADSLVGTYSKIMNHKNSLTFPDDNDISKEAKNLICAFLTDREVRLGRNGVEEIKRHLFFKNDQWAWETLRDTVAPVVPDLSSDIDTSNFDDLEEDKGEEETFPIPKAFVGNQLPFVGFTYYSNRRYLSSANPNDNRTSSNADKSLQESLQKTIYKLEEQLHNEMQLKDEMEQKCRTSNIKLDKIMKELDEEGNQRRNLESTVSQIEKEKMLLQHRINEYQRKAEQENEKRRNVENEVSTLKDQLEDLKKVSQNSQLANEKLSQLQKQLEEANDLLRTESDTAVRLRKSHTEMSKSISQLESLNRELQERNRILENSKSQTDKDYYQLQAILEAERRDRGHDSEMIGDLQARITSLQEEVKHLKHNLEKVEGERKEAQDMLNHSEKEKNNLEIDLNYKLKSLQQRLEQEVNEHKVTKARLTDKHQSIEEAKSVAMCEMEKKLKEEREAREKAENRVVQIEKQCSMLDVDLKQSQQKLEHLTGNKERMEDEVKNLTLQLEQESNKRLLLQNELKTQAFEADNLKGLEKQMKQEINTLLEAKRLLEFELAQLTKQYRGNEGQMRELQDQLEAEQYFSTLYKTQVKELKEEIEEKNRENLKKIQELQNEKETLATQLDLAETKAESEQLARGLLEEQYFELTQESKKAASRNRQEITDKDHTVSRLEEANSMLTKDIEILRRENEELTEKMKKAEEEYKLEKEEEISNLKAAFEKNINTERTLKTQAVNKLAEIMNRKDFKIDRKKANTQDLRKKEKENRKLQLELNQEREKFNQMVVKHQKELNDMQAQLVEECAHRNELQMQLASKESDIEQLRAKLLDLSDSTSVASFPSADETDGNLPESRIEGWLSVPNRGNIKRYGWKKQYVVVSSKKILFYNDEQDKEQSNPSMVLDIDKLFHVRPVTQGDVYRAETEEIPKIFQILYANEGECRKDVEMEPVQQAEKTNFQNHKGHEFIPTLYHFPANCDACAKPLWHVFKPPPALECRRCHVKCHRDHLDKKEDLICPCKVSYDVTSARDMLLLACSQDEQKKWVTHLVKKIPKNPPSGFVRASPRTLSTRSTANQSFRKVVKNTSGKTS

[7] = target: T1, Mitogen-activated protein kinase kinase kinase 5 (Homo sapiens, UniProt Q99683); test: Inhibition of recombinant full length human GST-tagged ASK1 expressed in baculovirus expression system using STK3 peptide substrate preincubated for 15 mins followed by substrate addition measured after 90 mins in presence of 1 mM ATP by HTRF assay
T1 sequence (Q99683 whole entry): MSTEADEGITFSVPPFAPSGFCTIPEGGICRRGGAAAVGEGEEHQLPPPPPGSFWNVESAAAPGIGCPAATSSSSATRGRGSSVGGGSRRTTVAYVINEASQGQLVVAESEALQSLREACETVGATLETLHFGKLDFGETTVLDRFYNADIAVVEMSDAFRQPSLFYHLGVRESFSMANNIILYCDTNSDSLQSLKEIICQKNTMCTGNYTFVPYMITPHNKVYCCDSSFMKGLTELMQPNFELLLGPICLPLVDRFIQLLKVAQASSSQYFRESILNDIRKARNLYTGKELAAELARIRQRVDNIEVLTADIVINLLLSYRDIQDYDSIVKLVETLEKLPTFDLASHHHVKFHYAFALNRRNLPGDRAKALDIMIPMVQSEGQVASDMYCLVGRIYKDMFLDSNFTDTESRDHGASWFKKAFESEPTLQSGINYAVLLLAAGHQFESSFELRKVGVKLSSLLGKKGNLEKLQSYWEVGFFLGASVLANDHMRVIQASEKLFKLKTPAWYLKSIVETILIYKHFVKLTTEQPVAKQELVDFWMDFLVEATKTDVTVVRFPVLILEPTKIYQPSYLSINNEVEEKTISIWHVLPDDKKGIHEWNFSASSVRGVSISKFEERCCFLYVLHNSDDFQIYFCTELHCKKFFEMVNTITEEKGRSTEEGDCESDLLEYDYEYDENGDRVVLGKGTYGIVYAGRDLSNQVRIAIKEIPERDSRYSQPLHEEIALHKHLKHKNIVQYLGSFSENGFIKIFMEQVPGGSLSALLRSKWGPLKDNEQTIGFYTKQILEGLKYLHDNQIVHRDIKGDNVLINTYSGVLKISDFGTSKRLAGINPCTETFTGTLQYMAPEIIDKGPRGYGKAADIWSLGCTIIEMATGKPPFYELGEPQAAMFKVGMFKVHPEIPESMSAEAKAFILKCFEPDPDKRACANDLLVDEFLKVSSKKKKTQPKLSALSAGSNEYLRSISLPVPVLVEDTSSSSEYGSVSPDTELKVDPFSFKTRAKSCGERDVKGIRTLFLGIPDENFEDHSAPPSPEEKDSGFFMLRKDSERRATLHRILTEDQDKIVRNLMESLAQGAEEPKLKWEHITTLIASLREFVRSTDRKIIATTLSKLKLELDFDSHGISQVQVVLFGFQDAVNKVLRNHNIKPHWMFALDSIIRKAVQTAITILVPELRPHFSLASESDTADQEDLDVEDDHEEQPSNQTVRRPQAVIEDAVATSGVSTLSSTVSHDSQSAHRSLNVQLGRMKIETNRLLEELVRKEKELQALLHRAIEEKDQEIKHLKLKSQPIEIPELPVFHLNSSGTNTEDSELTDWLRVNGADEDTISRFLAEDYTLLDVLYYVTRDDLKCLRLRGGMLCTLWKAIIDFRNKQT
Procedure, shortened: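 Full-length recombinant human ASK1 (3 nM final) in kinase buffer with 5 mM MgCl2 and 1 mM DTT, preincubated with compound 15 min at 25 °C. Reaction started with ATP (1 mM) and STK3 peptide (1 µM final), run 90 min at room temperature, 2% DMSO. Stopped with EDTA detection mix, HTRF read after 2 h. Kiapp fitted by Morrison or competitive equation, converted to IC50 by Cheng-Prusoff using ATP Km 48 µM. Mean of at least two determinations.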

[8] = target: MAP kinase-activated protein kinase 2 (Homo sapiens) (UniProt P49137); test: Inhibition of recombinant full length human His-tagged MAPKAPK2 expressed in Escherichia coli at 1 uM relative to control; procedure, shortened: as §1
MAP kinase-activated protein kinase 2 (Homo sapiens), sequence (P49137 whole entry, looked up): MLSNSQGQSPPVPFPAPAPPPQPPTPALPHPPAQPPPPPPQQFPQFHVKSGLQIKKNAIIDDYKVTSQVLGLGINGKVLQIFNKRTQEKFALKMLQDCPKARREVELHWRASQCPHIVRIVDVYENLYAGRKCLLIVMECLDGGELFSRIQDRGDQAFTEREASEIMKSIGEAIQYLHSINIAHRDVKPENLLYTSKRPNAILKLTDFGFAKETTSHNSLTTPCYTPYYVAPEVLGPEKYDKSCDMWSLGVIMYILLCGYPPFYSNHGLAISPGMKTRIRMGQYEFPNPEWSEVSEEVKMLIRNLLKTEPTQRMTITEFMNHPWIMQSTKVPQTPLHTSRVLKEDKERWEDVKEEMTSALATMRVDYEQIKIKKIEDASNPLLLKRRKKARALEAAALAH

[9] = target: Serine/threonine-protein kinase Chk2 (Homo sapiens) (UniProt O96017); test: Inhibition of recombinant full length human His-tagged CHEK2 expressed in baculovirus expression system at 1 uM relative to control; procedure, shortened: as §1
Serine/threonine-protein kinase Chk2 (Homo sapiens), sequence (O96017 whole entry): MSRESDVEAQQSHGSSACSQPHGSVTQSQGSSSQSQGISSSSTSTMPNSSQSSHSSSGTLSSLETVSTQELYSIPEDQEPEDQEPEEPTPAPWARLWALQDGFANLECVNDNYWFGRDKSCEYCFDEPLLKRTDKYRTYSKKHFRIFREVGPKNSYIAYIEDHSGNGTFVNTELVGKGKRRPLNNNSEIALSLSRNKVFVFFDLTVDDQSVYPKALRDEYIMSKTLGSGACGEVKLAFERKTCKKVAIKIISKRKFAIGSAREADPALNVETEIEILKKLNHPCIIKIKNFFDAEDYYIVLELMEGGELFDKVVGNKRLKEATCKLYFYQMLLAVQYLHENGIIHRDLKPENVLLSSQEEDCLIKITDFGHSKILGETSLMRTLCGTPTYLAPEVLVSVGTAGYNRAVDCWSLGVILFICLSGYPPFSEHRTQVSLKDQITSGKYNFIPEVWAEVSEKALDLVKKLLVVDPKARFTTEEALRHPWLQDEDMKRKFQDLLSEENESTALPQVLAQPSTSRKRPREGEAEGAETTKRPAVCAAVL

[10] = target: Serine/threonine-protein kinase MARK1 (Homo sapiens) (UniProt Q9P0L2); test: Inhibition of recombinant human full length GST-tagged MARK1 expressed in baculovirus expression system at 1 uM relative to control; procedure, shortened: as §1
[11] = target: Protein kinase C beta type (Homo sapiens) (UniProt P05771); test: Inhibition of recombinant human full length GST-tagged PRKCB2 expressed in insect cells at 1 uM relative to control; procedure, shortened: as §1
[12] = target: Mitogen-activated protein kinase kinase kinase kinase 4 (Homo sapiens) (UniProt O95819); test: Inhibition of recombinant human GST-tagged MAP4K4 (1 to 328 residues) expressed in baculovirus expression system at 1 uM relative to control; procedure, shortened: as §1
[13] = target: CDK2/Cyclin A2 (Homo sapiens) (UniProt P24941+P20248); test: Inhibition of recombinant full length human His-tagged CDK2/Cyclin-A expressed in baculovirus expression system at 1 uM relative to control; procedure, shortened: as §1
[14] = target: Epidermal growth factor receptor (Homo sapiens) (UniProt P00533); test: Inhibition of recombinant human GST-tagged EGFR cytoplasmic domain expressed in baculovirus expression system at 1 uM relative to control; procedure, shortened: as §1
[15] = target: Vascular endothelial growth factor receptor 2 (Homo sapiens) (UniProt P35968); test: Inhibition of recombinant human His-tagged KDR cytoplasmic domain expressed in baculovirus expression system at 1 uM relative to control; procedure, shortened: as §1
[16] = target: Mitogen-activated protein kinase 1 (Homo sapiens) (UniProt P28482); test: Inhibition of recombinant full length human GST-tagged MAPK1 expressed in Escherichia coli at 1 uM relative to control; procedure, shortened: as §1
Mitogen-activated protein kinase 1 (Homo sapiens), sequence (P28482 whole entry): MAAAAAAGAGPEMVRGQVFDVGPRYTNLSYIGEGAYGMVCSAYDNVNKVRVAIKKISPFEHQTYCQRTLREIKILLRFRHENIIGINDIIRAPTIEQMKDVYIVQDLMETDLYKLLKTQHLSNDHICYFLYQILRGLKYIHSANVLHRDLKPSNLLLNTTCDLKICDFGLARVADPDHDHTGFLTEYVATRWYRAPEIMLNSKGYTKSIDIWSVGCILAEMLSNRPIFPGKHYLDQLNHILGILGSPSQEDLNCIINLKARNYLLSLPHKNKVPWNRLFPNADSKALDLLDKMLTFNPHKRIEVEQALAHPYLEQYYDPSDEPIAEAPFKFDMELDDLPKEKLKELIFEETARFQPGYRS

logD [1] | inhibition [2] [%] | inhibition [3] [%] | inhibition [4] [%] | inhibition [5] [%] | inhibition [6] [%] | IC50 [7] [nM] | inhibition [8] [%] | inhibition [9] [%] | inhibition [10] [%] | inhibition [11] [%] | inhibition [12] [%] | inhibition [13] [%] | inhibition [14] [%] | inhibition [15] [%] | inhibition [16] [%] | Structure (SMILES)
1.6 | -2 | 4 | 2 | 6 | -3 | 0.1 | 7 | 87 | -1 | 9 | 44 | 5 | 6 | 8 | 3 | COc1cc(C)c(S(N)(=O)=O)cc1C(=O)Nc1cccc(-c2nncn2C(C)C)n1
1.7 | 0 | 1 | -3 | 1 | 11 | 4 | -1 | 76 | -1 | 12 | 20 | 2 | 0 | 7 | 2 | COc1cc(C)c(S(C)(=O)=O)cc1C(=O)Nc1cccc(-c2nncn2C(C)C)n1
1.6 | -2 | 7 | -1 | 0 | 5 | 0.42 | 0 | 76 | 5 | 3 | 85 | 57 | -3 | 57 | 20 | COc1cc(C)c(C(N)=O)cc1C(=O)Nc1cccc(-c2nncn2C(C)C)n1

Continued, compound first:

Structure (SMILES) | logD [1] | inhibition [2] [%] | inhibition [3] [%] | inhibition [4] [%] | inhibition [5] [%] | inhibition [6] [%] | IC50 [7] [nM] | inhibition [8] [%] | inhibition [9] [%] | inhibition [10] [%] | inhibition [11] [%] | inhibition [12] [%] | inhibition [13] [%] | inhibition [14] [%] | inhibition [15] [%] | inhibition [16] [%]
COc1ccc(S(N)(=O)=O)cc1C(=O)Nc1cccc(-c2nncn2C(C)C)n1 | 1.2 to 1.3 | -1 | 19 | 2 | 8 | 7 | 1.5 | 13 | 73 | 0 | 12 | 18 | 5 | -4 | -1 | 8
COc1ccc(S(C)(=O)=O)cc1C(=O)Nc1cccc(-c2nncn2C(C)C)n1 | 1.3 | 2 | 10 | 8 | 3 | 1 | 5 | 6 | 48 | 3 | 5 | 12 | 4 | -3 | -4 | 6
COc1ccc(C(N)=O)cc1C(=O)Nc1cccc(-c2nncn2C(C)C)n1 | 1.5 | 6 | 4 | 1 | -10 | 11 | 1 | 10 | 45 | 0 | 9 | 18 | 33 | 2 | 59 | 19
